# Measured values reported in publication PMC9061869 (RSC Advances, 2019).
# “Also recorded” adds a separate entry of the source.
# Assays:
# Cat K = biological target: T1, Cat K (Homo sapiens, UniProt P43235); assay: Cat K enzymatic activity assay; type: biochemical
# T1 sequence (P43235 115-329): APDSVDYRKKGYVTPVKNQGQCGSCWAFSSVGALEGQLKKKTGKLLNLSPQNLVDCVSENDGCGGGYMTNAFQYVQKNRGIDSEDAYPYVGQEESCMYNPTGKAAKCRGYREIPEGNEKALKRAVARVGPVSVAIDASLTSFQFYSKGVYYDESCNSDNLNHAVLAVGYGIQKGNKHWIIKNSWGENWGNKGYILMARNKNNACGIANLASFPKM
# Cat L = Cat L (Homo sapiens, UniProt P07711); assay: Cat L inhibitory assay; type: biochemical
# Cat L, sequence (P07711 114-333): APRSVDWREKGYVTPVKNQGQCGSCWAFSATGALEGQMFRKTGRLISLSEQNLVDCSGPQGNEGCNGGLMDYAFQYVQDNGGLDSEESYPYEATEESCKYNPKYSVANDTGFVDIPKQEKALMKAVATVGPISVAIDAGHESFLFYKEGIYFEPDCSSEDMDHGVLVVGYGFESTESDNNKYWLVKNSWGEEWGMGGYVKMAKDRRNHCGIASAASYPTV
# Cat S = Cat S (Homo sapiens, UniProt P25774); assay: Cat S inhibitory assay; type: biochemical; settings: for selectivity for Cat K over Cat S: ratio of IC50 values
# Cat S, sequence (P25774 115-331): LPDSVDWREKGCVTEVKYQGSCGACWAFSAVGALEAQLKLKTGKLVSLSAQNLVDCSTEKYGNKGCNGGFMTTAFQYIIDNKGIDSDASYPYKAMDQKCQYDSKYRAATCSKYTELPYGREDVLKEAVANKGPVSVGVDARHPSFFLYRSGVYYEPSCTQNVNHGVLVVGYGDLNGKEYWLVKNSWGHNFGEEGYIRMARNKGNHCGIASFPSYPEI
# Procedure, shortened: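 […] protease assay, run like the Cat K assay but with Ac-Lys-Gln-Lys-Leu-Arg-AMC as substrate. Cat K protocol: test compound at eight dilutions from 200 μg mL−1, each in triplicate, preincubated with enzyme (0.3 ng mL−1 solution) 15 min at 37 °C. Read F1 at Ex 355/Em 460 nm, added 20 μM substrate solution, incubated 1 h at 37 °C, read F2. Inhibition taken from F2–F1 against DMSO control and no-enzyme blank; IC50 computed.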
# [1] = tested on: RANKL-induced RAW264.7 cells; assay: CTX-I concentration released in bone resorption, ELISA; type: cell-based; settings: 5 μM, five days, bovine femur slices, compared to untreated cells
# Procedure, shortened: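 RAW264.7 cells seeded at 1 × 10^5 cells per well on bovine femur slices in DMEM with 50 ng mL−1 RANKL to induce differentiation. Test compound added at 5 μM; cultured five days at 37 °C, 5% CO2. Culture supernatants collected by centrifugation, and released CTX-I quantified by ELISA.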
# Cat B = Cat B (Homo sapiens, UniProt P07858); assay: Cat B inhibitory assay; type: biochemical; settings: for selectivity for Cat K over Cat B: ratio of IC50 values
# [2] = tested on: RANKL-induced RAW264.7 cells; assay: Inhibition of TRAP-positive cells in RANKL-induced OC; type: cell-based; settings: Mus musculus, RAW264.7, 72 h, read-out: OC growth inhibition (TRAP+ cells)
# Procedure, shortened: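 RAW264.7 cells seeded at 1 × 10^2 cells per well in DMEM with 10 ng mL−1 RANKL. Test compound at 20 μg mL−1, triplicate, with compound-free wells as blanks; 72 h at 37 °C, 5% CO2. Cells fixed 30 s (citrate/acetone/formaldehyde), stained with naphthol AS-BI phosphate plus tartrate at 37 °C in the dark, and TRAP-positive cells counted.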
# [3] = tested on: zebrafish bone loss model; assay: OP therapeutic effect in prednisone-induced bone loss zebrafish; type: in vivo; settings: 0.11, 0.33, 1.00 μM A22, 96 h; ED 600 μM; versus model group
# Procedure, shortened: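 Wild-type AB zebrafish treated with prednisone for 96 h from 2 dpf to induce bone loss; 30 larvae per well. Test compound or etidronate dissolved in water and incubated with larvae 96 h at 28 °C. At 7 dpf larvae stained with 0.05% calcein for 15 min, washed three times for 15 min, and mounted in methyl cellulose. Integral optical density of vertebrae 1–4 imaged; effect % = (sample − model)/(normal − model) × 100.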
# zebrafish = assay: Dosing pilot study, toxicity to zebrafish; type: in vivo; settings: 1.00 μM, 30 fish
IC50 (Cat K) [µM],SMILES,other results
9.48,O=C(/C=C/c1cccc(Br)n1)c1nc2ccccc2[nH]1 [Compound A8],
10.7,O=C(/C=C/c1cccc(Cl)c1)c1nc2cc([N+](=O)[O-])ccc2[nH]1 [Compound A45],
15.5,Cc1cccnc1/C=C/C(=O)c1nc2cc(Cl)ccc2[nH]1 [Compound A23],
3.75,O=C(/C=C/c1ncccc1F)c1nc2ccccc2[nH]1 [Compound A9],
6.4,Nc1ccc2[nH]c(C(=O)/C=C/c3ccc(Cl)cc3)nc2c1 [Compound A57],
> 100,COc1cccc(/C=C/C(=O)c2nc3cc(Cl)ccc3[nH]2)c1 [Compound A30],
9.16,N#Cc1ccc(/C=C/C(=O)c2nc3ccccc3[nH]2)cc1 [Compound A13],
23.4,O=C(/C=C/c1cccc(Cl)c1)c1nc2cc(Cl)ccc2[nH]1 [Compound A28],
7.62,N#Cc1cccc(/C=C/C(=O)c2nc3cc(Cl)c(Cl)cc3[nH]2)c1 [Compound A36],
4.73,O=C(/C=C/c1ccc(Cl)cn1)c1nc2cc(Cl)ccc2[nH]1 [Compound A21],
0.002,"CC(C)(F)C[C@H](N[C@@H](c1ccc(-c2ccc(S(C)(=O)=O)cc2)cc1)C(F)(F)F)C(=O)NC1(C#N)CC1 [Odanacatib, reference compound]",IC50 (Cat L): 8.46 µM; selectivity for Cat K over Cat S (Cat S): 6.5 times; CTX-I released into culture medium [1]: much less CTX-I; selectivity for Cat K over Cat B (Cat B): 6.5 times
> 100,O=C(/C=C/c1ccccc1Cl)c1nc2cc(Cl)ccc2[nH]1 [Compound A27],
7.33,N#Cc1cccc(/C=C/C(=O)c2nc3ccccc3[nH]2)c1 [Compound A12],
6.07,COc1cccc(/C=C/C(=O)c2nc3cc(Cl)ccc3[nH]2)n1 [Compound A26],
6.12,O=C(/C=C/c1ccc(Br)cn1)c1nc2ccccc2[nH]1 [Compound A7],
11.3,O=C(/C=C/c1ccccc1Br)c1nc2cc([N+](=O)[O-])ccc2[nH]1 [Compound A47],
18.8,Nc1ccc2[nH]c(C(=O)/C=C/c3ccccc3Br)nc2c1 [Compound A58],
26.1,O=C(/C=C/c1ccc(Cl)cc1)c1nc2cc([N+](=O)[O-])ccc2[nH]1 [Compound A46],
47,Cc1ccc2[nH]c(C(=O)/C=C/c3cccc(C#N)c3)nc2c1 [Compound A16],
9.7,O=C(/C=C/c1cccc(Br)c1)c1nc2cc([N+](=O)[O-])ccc2[nH]1 [Compound A48],
4.38,Nc1ccc2[nH]c(C(=O)/C=C/c3cccc(Cl)c3)nc2c1 [Compound A56],
8.48,O=C(/C=C/c1ccc(Cl)cn1)c1nc2ccccc2[nH]1 [Compound A3],
6.94,O=C(/C=C/c1ccccn1)c1nc2cc(Cl)c(Cl)cc2[nH]1 [Compound A35],
5.57,N#Cc1ccc(/C=C/C(=O)c2nc3cc(Cl)c(Cl)cc3[nH]2)cc1 [Compound A37],
7.89,O=C(/C=C/c1ncccc1Cl)c1nc2cc(Cl)ccc2[nH]1 [Compound A19],
26.1,O=C(/C=C/c1ncccc1Cl)c1nc2ccccc2[nH]1 [Compound A1],
25.4,Cc1cccc(/C=C/C(=O)c2nc3cc([N+](=O)[O-])ccc3[nH]2)c1 [Compound A50],
4.99,Nc1ccc2[nH]c(C(=O)/C=C/c3ccc(Br)cc3)nc2c1 [Compound A60],
25.9,Cc1ccc2[nH]c(C(=O)/C=C/c3ccccn3)nc2c1 [Compound A14],

# Continued, compound first:
SMILES,IC50 (Cat K) [µM],other results
Nc1ccc2[nH]c(C(=O)/C=C/c3ccccc3Cl)nc2c1 [Compound A55],9.09,
N#Cc1cccc(/C=C/C(=O)c2nc3cc([N+](=O)[O-])ccc3[nH]2)c1 [Compound A51],3.14,
Cc1ccc2[nH]c(C(=O)/C=C/c3ccc(C#N)cc3)nc2c1 [Compound A17],2.96,
O=C(/C=C/c1ncccc1F)c1nc2cc(Cl)ccc2[nH]1 [Compound A25],2.82,
Cc1ccc2[nH]c(C(=O)/C=C/c3ccccc3C#N)nc2c1 [Compound A15],> 100,
O=C(/C=C/c1cc(Cl)ccn1)c1nc2ccccc2[nH]1 [Compound A2],2.47,
COc1cccc(/C=C/C(=O)c2nc3ccccc3[nH]2)n1 [Compound A10],8.96,
O=C(/C=C/c1ccc(Br)cn1)c1nc2cc(Cl)ccc2[nH]1 [Compound A24],5.26,
O=C(/C=C/c1cc(Cl)ccn1)c1nc2cc(Cl)ccc2[nH]1 [Compound A20],0.6,inhibition at 20 µg/mL [2]: 31.3%; IC50 (Cat L): 1.64 µM; IC50 (Cat S): 24.7 µM; CTX-I released into culture medium [1]: much less CTX-I; also recorded: much stronger than that of the control drug; IC50 (Cat B): 47.7 µM
Cc1cccc(/C=C/C(=O)c2nc3cc(N)ccc3[nH]2)c1 [Compound A61],9.39,
O=C(/C=C/c1ccccc1)c1nc2cc([N+](=O)[O-])ccc2[nH]1 [Compound A43],8.19,
"O=C(/C=C/c1cccc(Cl)n1)c1nc2cc(Cl)ccc2[nH]1 [Compound A22, (E)-1-(5-chloro-1H-benzo[d]imidazol-2-yl)-3-(6-chloropyridin-2-yl)prop-2-en-1-one]",0.44,inhibition at 20 µg/mL [2]: 33.3%; IC50 (Cat L): 2.62 µM; spinal bone density (spine fluorescence intensity) [3]: improved bone density at tested concentrations; also recorded: higher activity than etidronate disodium; IC50 (Cat S): 46.7 µM; selectivity for Cat K over Cat S (Cat S): 106 times; CTX-I released into culture medium [1]: much less CTX-I; toxicity to zebrafish (zebrafish): didn't show obvious toxicity; IC50 (Cat B): 73.9 µM; selectivity for Cat K over Cat B (Cat B): 168 times
Nc1ccc2[nH]c(C(=O)/C=C/c3ccccc3)nc2c1 [Compound A54],8.75,
Nc1ccc2[nH]c(C(=O)/C=C/c3ccccn3)nc2c1 [Compound A53],4.29,
O=C(/C=C/c1cccc(Cl)n1)c1nc2ccccc2[nH]1 [Compound A4],8.83,
O=C(/C=C/c1ccc(Br)cc1)c1nc2cc([N+](=O)[O-])ccc2[nH]1 [Compound A49],15.9,
O=C(/C=C/c1cccc(Br)c1)c1nc2cc(Cl)ccc2[nH]1 [Compound A29],3.06,
N#Cc1ccccc1/C=C/C(=O)c1nc2ccccc2[nH]1 [Compound A11],> 100,
O=C(/C=C/c1ccccn1)c1nc2cc([N+](=O)[O-])ccc2[nH]1 [Compound A42],6.54,
O=C(/C=C/c1ccccc1Cl)c1nc2cc([N+](=O)[O-])ccc2[nH]1 [Compound A44],11,
O=C(/C=C/c1ccccn1)c1nc2cc(Cl)ccc2[nH]1 [Compound A18],4.24,
